From ChEMBL document CHEMBL2375274, “Exploration of the structure-activity relationship of a novel tetracyclic class of TSPO ligands-potential novel positron emitting tomography imaging agents” (Bioorg Med Chem Lett, 2013)

Experiments:
[1] = Metabolic stability in Wistar rat brain assessed as remaining parent compound after 30 mins by HPLC analysis; assay type: ADME, tissue-based; conditions: read-out: Stability
In short: (§1)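 ¹⁸F-labelled compounds given to naïve Wistar rats (n = 1). Brain extracts were taken at 10, 30 and 60 min post-injection and analysed by HPLC. The read-out is % parent.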

[2] = Metabolic stability in Wistar rat brain assessed as remaining parent compound after 60 mins by HPLC analysis; assay type: ADME, tissue-based; conditions: read-out: Stability; in short: as §1
[3] = Metabolic stability in Wistar rat brain assessed as remaining parent compound after 10 mins by HPLC analysis; assay type: ADME, tissue-based; conditions: read-out: Stability; in short: as §1
Translocator protein = Translocator protein (Rattus norvegicus, UniProt P16257); test: Displacement of [3H]PK11195 from PBR receptor in Wistar rat heart homogenates; assay type: tissue-based
In short: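 Competition binding against [³H]PK11195 in homogenised rat heart tissue.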

Striatum = test: Ratio of drug uptake in Wistar rat striatum after 2 mins to Wistar rat striatum after 30 mins; assay type: ADME, tissue-based; conditions: in vivo
In short: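 Biodistribution of ¹⁸F-compounds in naïve Wistar rats (n = 3). Regional brain uptake was measured as % id/g at 2 and 30 min post-injection. Ratios were taken between regions, olfactory bulb:striatum at 30 min, and between times, 2:30 min.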

[4] = Octanol-water partition coefficient, log P of the compound by reversed phase liquid chromatography; assay type: physicochemical
[5] = Ratio of drug uptake in Wistar rat brain to Wistar rat striatum after 30 mins; conditions: in vivo, 0.5 h
[6] = Metabolic stability in Wistar rat plasma after 15 mins by HPLC analysis; assay type: ADME, cell-free; conditions: read-out: Stability
In short: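 Radiolabelled compound was incubated in plasma at 37 °C for 15 min. Chiral HPLC analysis then gave the percentage of the active enantiomer that remained.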

Chain of Translocator protein (P16257 whole entry, looked up): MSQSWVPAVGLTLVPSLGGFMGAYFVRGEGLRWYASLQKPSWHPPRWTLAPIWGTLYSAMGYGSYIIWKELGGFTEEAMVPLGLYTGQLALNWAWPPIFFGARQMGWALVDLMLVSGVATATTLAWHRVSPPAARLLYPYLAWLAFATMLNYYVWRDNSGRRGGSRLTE

| SMILES | Ki (Translocator protein) | Ratio (Striatum) | logP [4] | Ratio [5] | further results |
| --- | --- | --- | --- | --- | --- |
| [3H]C([3H])([3H])N(C(=O)c1cc2ccccc2c(-c2ccccc2Cl)n1)C(C)CC (stereo not drawn) |  |  |  |  | remaining at 0.5 h [1]: 100%; remaining at 1 h [2]: 100%; remaining at 10 min [3]: 100% |
| CCN(CCF)C(=O)c1sc2ccccc2c2nc3ccccc3c1-2 | 297 nM |  |  |  |  |
| CCN(CC)C(=O)C1Sc2ccccc2-c2c1c1ccccc1n2CCF (racemic) |  | 2.16 | 3.76 | 1.42 | remaining at 0.5 h [1]: 95%; remaining at 10 min [3]: 99% |
| CCN(CC)C(=O)C1(C)Sc2ccccc2-c2c1c1ccccc1n2CCF (racemic) | 13.1 nM | 2.75 | 4 | 0.88 |  |
| CCN(CC)C(=O)C1Sc2ccccc2-c2c1c1cc(OC)ccc1n2CCF (racemic) |  | 1.73 | 3.77 |  | remaining at 0.5 h [1]: 97%; remaining at 1 h [2]: 96%; remaining at 10 min [3]: 98% |
| CCN(CC)C(=O)CC1c2cc(OC)ccc2-c2c1c1ccccc1n2CCF (racemic) | 154 nM |  |  |  |  |
| CCN(CC)C(=O)C1c2ccccc2-c2[nH]c3ccccc3c21 (racemic) | 0.8 nM | 5.8 |  | 1 |  |
| CCN(CC)C(=O)C1Cc2ccccc2-c2c1c1ccccc1n2CCF (racemic) | 1.13 nM |  | 3.69 |  |  |
| CCN(CC)C(=O)C1(C)c2c(n(CCF)c3ccccc23)-c2ccccc2S1(=O)=O (racemic) | 410 nM |  | 3.1 |  |  |
| CCN(CC)C(=O)C1c2c(n(CCF)c3ccccc23)-c2ccccc2S1(=O)=O (racemic) | 8.79 nM | 1.75 | 3 | 2.13 |  |
| CCN(CC)C(=O)C1Sc2cc(N(CCF)C(C)=O)ccc2-c2c1c1ccccc1n2CCF (racemic) | 1.35 nM |  | 3.13 |  |  |
| CCN(CC)C(=O)C1Sc2cc(NC(C)=O)ccc2-c2c1c1ccccc1n2CCF (racemic) | 0.39 nM |  | 3.15 |  |  |
| CCN(CC)C(=O)C1Sc2ccc(O)cc2-c2c1c1ccccc1n2CCF (racemic) | 0.55 nM | 0.75 |  | 1.25 |  |
| CCN(CC)C(=O)C1Sc2cc(O)ccc2-c2c1c1ccccc1n2CCF (racemic) | 0.33 nM | 1.11 | 2.7 | 1.44 |  |
| CCN(CC)C(=O)C1Sc2cc(F)ccc2-c2c1c1ccccc1n2CCF (racemic) |  |  | 3.87 |  |  |
| CCN(CC)C(=O)C1Sc2c(F)cccc2-c2c1c1ccccc1n2CCF (racemic) |  |  | 3.79 |  |  |
| CCN(CC)C(=O)C1Sc2ccccc2-c2[nH]c3ccc(NC(C)=O)cc3c21 (racemic) | 59.2 nM |  |  |  |  |
| CCN(CC)C(=O)C1Sc2ccccc2-c2c1c1cccc(OC)c1n2CCF (racemic) | 0.93 nM | 5 | 3.85 | 2 |  |
| CCN(CC)C(=O)C1Sc2ccccc2-c2[nH]c3ccccc3c21 (racemic) | 0.76 nM |  |  |  |  |
| CCN(CC)C(=O)C1Sc2ccccc2-c2c1c1ccccc1n2Cc1cn(CCF)nn1 (racemic) | 63.6 nM |  |  |  |  |
| CCN(CC)C(=O)C1Sc2cc(OCCF)ccc2-c2c1c1ccccc1n2C (racemic) | 0.35 nM |  |  |  |  |
| CCN(CC)C(=O)C1Sc2ccccc2-c2c1c1ccccc1n2CCCCF (racemic) | 0.52 nM |  |  |  |  |
| CCN(CC)C(=O)C1Sc2ccccc2-c2c1c1ccccc1n2CCCF (racemic) | 0.36 nM |  |  |  |  |
| CCN(CC)C(=O)C1Sc2ccccc2-c2c1c1ccccc1n2CCF (single isomer, unassigned; form 1) | 5.24 nM |  |  |  |  |
| CCN(CC)C(=O)C1(C)Sc2ccccc2-c2c1c1ccccc1n2CCF (single isomer, unassigned; form 1) | 30.2 nM |  |  |  |  |
| CCN(CC)C(=O)C1Sc2ccccc2-c2c1c1cc(OC)ccc1n2CCF (single isomer, unassigned; form 1) | 1.17 nM |  |  |  |  |
| CCN(CC)C(=O)C1Sc2ccccc2-c2c1c1ccccc1n2CCF (single isomer, unassigned; form 2) | 0.22 nM |  |  |  | remaining at 0.25 h [6]: 83% |
| CCN(CC)C(=O)C1(C)Sc2ccccc2-c2c1c1ccccc1n2CCF (single isomer, unassigned; form 2) | 16.8 nM |  |  |  |  |
| CCN(CC)C(=O)C1Sc2ccccc2-c2c1c1cc(OC)ccc1n2CCF (single isomer, unassigned; form 2) | 0.29 nM |  |  |  |  |

Now from value to compound, other results behind:

| Ki (Translocator protein) | Ratio (Striatum) | logP [4] | Ratio [5] | SMILES | further results |
| --- | --- | --- | --- | --- | --- |
| 0.4 nM | 4.75 | 3.82 | 3.5 | CCN(CC)C(=O)C1Sc2ccccc2-c2c1c1ccc(OC)cc1n2CCF (racemic) | remaining at 0.5 h [1]: 98%; remaining at 1 h [2]: 98%; remaining at 10 min [3]: 99% |
| 0.39 nM | 2.11 | 3.84 | 1.37 | CCN(CC)C(=O)C1Sc2ccc(F)cc2-c2c1c1ccccc1n2CCF (racemic) |  |
| 0.33 nM | 1.07 | 3.67 | 1.53 | CCN(CC)C(=O)C1Sc2c(OC)cccc2-c2c1c1ccccc1n2CCF (racemic) |  |
| 0.3 nM | 1.17 | 3.91 | 1.4 | CCN(CC)C(=O)C1Sc2cc(OC)ccc2-c2c1c1ccccc1n2CCF (racemic) |  |
| 0.3 nM | 1.42 | 3.65 | 1.37 | CCN(CC)C(=O)C1Sc2ccc(OC)cc2-c2c1c1ccccc1n2CCF (racemic) |  |
| 0.52 nM | 2.89 | 3.88 | 2.67 | CCOc1ccc2c(c1)c1c(n2CCF)-c2ccccc2SC1C(=O)N(CC)CC (racemic) |  |
| 1.07 nM | 3 | 3.67 | 1.78 | CCN(CC)C(=O)C1Sc2cccc(OC)c2-c2c1c1ccccc1n2CCF (racemic) |  |
| 0.19 nM | 2.23 | 3.6 | 1.93 | CCN(CC)C(=O)C1Sc2ccccc2-c2c1c1cc(C#N)ccc1n2CCF (racemic) |  |
| 0.26 nM | 1.29 | 4.03 | 1.46 | CCN(CC)C(=O)C1Sc2ccccc2-c2c1c1cc(OC(F)(F)F)ccc1n2CCF (racemic) |  |
| 0.34 nM | 2 | 3.96 | 1.73 | CCN(CC)C(=O)C1Sc2ccccc2-c2c1c1cc(C)ccc1n2CCF (racemic) |  |
| 0.47 nM | 1.53 | 4.23 | 1.35 | CCN(CC)C(=O)C1Sc2ccccc2-c2c1c1cc(Br)ccc1n2CCF (racemic) |  |
| 0.49 nM | 1.6 | 3.85 | 1.16 | CCN(CC)C(=O)C1Sc2ccccc2-c2c1c1cc(F)ccc1n2CCF (racemic) |  |
| 19 nM | 1.33 | 3.19 | 1 | CCN(CC)C(=O)C1Sc2ccccc2-c2c1c1cc(O)ccc1n2CCF (racemic) |  |
| 8.44 nM | 4.67 | 3.87 | 2.11 | CCN(CC)C(=O)C1Sc2ccccc2-c2c1c1ccc(OC)nc1n2CCF (racemic) |  |
| 3.92 nM |  | 3.12 |  | CCN(CC)C(=O)C1Sc2ccccc2-c2c1c1cccnc1n2CCF (racemic) |  |
| 0.23 nM | 1.29 | 4.17 | 1.57 | CCN(CC)C(=O)C1Sc2ccccc2-c2c1c1cc(Cl)ccc1n2CCF (racemic) |  |
| 1.09 nM | 2 |  | 2.42 | CCN(CC)C(=O)C1Sc2ccccc2-c2c1c1c(OC)cccc1n2CCF (racemic) |  |
